Several values for one entry are separate records, joined by “and”; a condition that tells them apart may be missing. Identical values can stand only once.
Tests used:
[1] = species: Canis familiaris; experiment: In vitro electrophysiological activity in canine cardiac occurred is 100 uM.; format: functional, Canis lupus familiaris, Heart
[2] = species: Canis familiaris; experiment: In vitro electrophysiological activity in canine cardiac occurred is 1 uM.; format: functional, Canis lupus familiaris, Heart
[3] = species: Canis familiaris; experiment: In vitro electrophysiological evaluation in canine cardiac Purkinje fibres reported as % change for action potential duration at a concentration of 10 uM; format: functional, Canis lupus familiaris, Purkinje fiber
Outline: (§1)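 Canine cardiac Purkinje fibres, intracellular microelectrode recording, paced at a basic cycle length of 1 s. APD95 and Vmax read simultaneously. Compound: 10 mM stock in deionized water, diluted into Tyrode's solution, tested over the stated concentration range. Each fibre used once as its own control. Result is % change from control, given at 10 µM or as the maximum with its concentration. M = <10% decrease or an increase in Vmax.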

[4] = species: Canis familiaris; experiment: In vitro electrophysiological evaluation in canine cardiac ventricular muscle reported as maximum % change for conduction time(CT) at 0.1-100 uM concentration range; Minimal (<10% decrease or increase inCT).; format: functional, Canis lupus familiaris, Muscle tissue
[5] = species: Canis familiaris; experiment: In vitro electrophysiological evaluation in canine cardiac Purkinje fibres reported as % change for action potential duration at 10 uM at 1-100 uM concentration range; format: functional, Canis lupus familiaris, Purkinje fiber; outline: as §1
[6] = species: Canis familiaris; experiment: (§2) In vitro electrophysiological evaluation in canine cardiac occurred is 100 uM.; format: functional; conditions: Canis lupus familiaris; Heart
[7] = species: Canis familiaris; experiment: In vitro electrophysiological evaluation in canine cardiac Purkinje fibres reported as percent change Vmax at 10 uM at concentration range of 1-100 uM; Minimal (<10% decrease or increase in Vmax).; format: functional, organism-based; conditions: Canis lupus familiaris, Purkinje fiber
Outline: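 Canine cardiac Purkinje fibers, intracellular recording, paced at a basic cycle length of 1 s. APD95 and Vmax are recorded together across cumulative concentrations. Compound is a 10 mM aqueous stock diluted into Tyrode's solution. Each fiber is used once as its own control. Readouts are percent change from control at 10 μM, and the maximum change with the concentration where it occurred.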

[8] = species: Canis familiaris; experiment: In vitro electrophysiological evaluation in canine cardiac ventricular muscle reported as % change for conduction time(CT) at 0.1-100 uM concentration range; Minimal (<10% decrease or increase inCT).; format: functional, Canis lupus familiaris, Muscle tissue
Outline: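 Canine right ventricular/papillary muscle strips in oxygenated Tyrode's, extracellular extra-stimulus conduction-interval method. FRP and CT are read from conduction-interval curves before and during rising concentrations. Compound is a 10 mM aqueous stock diluted into Tyrode's. Each strip is used once as its own control. Readouts are percent change from control at 10 μM, plus the maximum change with its concentration.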

[9] = species: Canis familiaris; experiment: In vitro electrophysiological evaluation in canine cardiac Purkinje fibres reported as percent change Vmax at 10 uM at concentration range of 0.1-100 uM.; format: functional, organism-based; conditions: Canis lupus familiaris, Purkinje fiber; outline: as §1
[10] = tested on: Canis familiaris; experiment: Conduction time was determined by intraduodenal administration of 10 mg/kg (high dose) of compound in anesthetized dogs. Value was reported for experiment 2; format: functional, Canis lupus familiaris
Outline: (§3)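 Anesthetized dogs; compound given intraduodenally, generally as two doses, the second a cumulative (high) dose. LV functional refractory period and conduction time measured 15, 30 and 45 min after dosing; heart rate and blood pressure measured during nonpacing intervals. Values are % change from control, given per individual animal. Active if FRP or CT prolonged by ≥12%.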

[11] = tested on: Canis familiaris; experiment: Left ventricular refractory period was determined by intraduodenal administration of 10 mg/kg (high dose) of compound in anesthetized dogs. Value was reported for experiment 2; format: functional, Canis lupus familiaris, Cardiac ventricle
Outline: (§4)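 Anesthetized dogs received two intraduodenal doses, the second cumulative (low dose/high dose). Left ventricular FRP and CT were measured 15, 30 and 45 min after dosing. Heart rate and mean blood pressure were taken during nonpacing intervals. Values are percent change from control. The vehicle was 5% dextrose in water/tragacanth. Activity was defined as ≥12% prolongation of FRP or CT.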

[12] = species: Canis familiaris; experiment: In vitro electrophysiological evaluation in canine cardiac ventricular muscle reported as maximum % change for conduction time(CT) at 0.1-10 uM concentration range; Minimal (<10% decrease or increase in CT).; format: functional, Canis lupus familiaris, Muscle tissue
Outline: (§5)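 Canine right ventricle and papillary muscle strips in oxygenated Tyrode's solution, fitted with stimulating and recording electrodes. The extra-stimulus conduction-interval method was adapted for in vitro use. FRP and CT were read from a conduction-interval curve before and after various compound concentrations, and expressed as percent change from control. Compounds were taken from 10 mM deionized-water stock into Tyrode's. Each strip was used once as its own control.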

[13] = tested on: Canis familiaris; experiment: Left ventricular refractory period was determined by intraduodenal administration of 3 mg/kg (low dose) of compound in anesthetized dogs. Value was reported for experiment 2; format: functional, Canis lupus familiaris, Cardiac ventricle; outline: as §4
[14] = tested on: Canis familiaris; experiment: Heart rate was determined by intraduodenal administration of two dosages of 10 mg/kg of compound in anesthetized dogs. Value was reported for experiment 1; format: functional, Canis lupus familiaris; outline: as §3
[15] = tested on: Canis familiaris; experiment: Heart rate was determined by intraduodenal administration of two dosages of 10 mg/kg of compound in anesthetized dogs. Value was reported for experiment 2; format: functional, Canis lupus familiaris; outline: as §3
[16] = species: Canis familiaris; experiment: In vitro electrophysiological evaluation in canine cardiac ventricular muscle reported as % change for the functional refractory period (FRP) at 10 uM at concentration range of 0.1-10 uM; parameters: species or system Canis lupus familiaris, Muscle tissue; outline: as §5
[17] = tested on: Canis familiaris; experiment: Heart rate was determined by intraduodenal administration of two dosages of 30 mg/kg of compound in anesthetized dogs. Value was reported for experiment 1; format: functional, Canis lupus familiaris; outline: as §3
[18] = tested on: Canis familiaris; experiment: Mean arterial blood pressure was determined by intraduodenal administration of two dosages of 30 mg/kg of compound in anesthetized dogs. Value was reported for experiment 1; format: functional, Canis lupus familiaris; outline: as §4
[19] = species: Canis familiaris; experiment: In vitro electrophysiological evaluation in canine cardiac ventricular muscle reported as % change for conduction time(CT) at 10 uM at 0.1-10 uM concentration range; Minimal (<10% decrease or increase in CT).; format: functional, Canis lupus familiaris, Muscle tissue
[20] = tested on: Canis familiaris; experiment: Mean arterial blood pressure was determined by intraduodenal administration of two dosages of 10 mg/kg of compound in anesthetized dogs. Value was reported for experiment 2; format: functional, Canis lupus familiaris; outline: as §4
[21] = species: Canis familiaris; experiment: In vitro electrophysiological evaluation in canine cardiac Purkinje fibres reported as maximum percent change Vmax concentration range of 0.1-100 uM; conduction block; format: functional; conditions: Canis lupus familiaris; Purkinje fiber; outline: as §1
[22] = tested on: Canis familiaris; experiment: Mean arterial blood pressure was determined by intraduodenal administration of two dosages of 10 mg/kg of compound in anesthetized dogs. Value was reported for experiment 1; format: functional, Canis lupus familiaris; outline: as §4
[23] = tested on: Canis familiaris; experiment: Conduction time was determined by intraduodenal administration of 10 mg/kg (low dose) of compound in anesthetized dogs. Value was reported for experiment 1; format: functional, Canis lupus familiaris; outline: as §3
[24] = tested on: Canis familiaris; experiment: Heart rate was determined by intraduodenal administration of two dosages of 3 mg/kg of compound in anesthetized dogs. Value was reported for experiment 2; format: functional, Canis lupus familiaris; outline: as §3
[25] = species: Canis familiaris; experiment: as §2; format: functional, organism-based; conditions: Canis lupus familiaris; Heart
[26] = species: Canis familiaris; experiment: In vitro electrophysiological evaluation in canine cardiac Purkinje fibres reported as maximum percent change Vmax concentration range of 0.1-10 uM; Minimal (<10% decrease or increase in Vmax).; format: functional; conditions: Canis lupus familiaris; Purkinje fiber; outline: as §1
[27] = species: Canis familiaris; experiment: In vitro electrophysiological evaluation in canine cardiac Purkinje fibres reported as percent change Vmax at 10 uM at concentration range of 0.1-10 uM; Minimal (<10% decrease or increase in Vmax).; format: functional; conditions: Canis lupus familiaris, Purkinje fiber; outline: as §1
[28] = species: Canis familiaris; experiment: In vitro electrophysiological activity in canine cardiac occurred is 10 uM.; format: functional, Canis lupus familiaris, Heart
[29] = tested on: Canis familiaris; experiment: Conduction time was determined by intraduodenal administration of 3 mg/kg (low dose) of compound in anesthetized dogs. Value was reported for experiment 2; format: functional, Canis lupus familiaris; outline: as §3
[30] = tested on: Canis familiaris; experiment: Mean arterial blood pressure was determined by intraduodenal administration of two dosages of 3 mg/kg of compound in anesthetized dogs. Value was reported for experiment 2; format: functional, Canis lupus familiaris
[31] = tested on: Canis familiaris; experiment: Conduction time was determined by intraduodenal administration of 30 mg/kg (high dose) of compound in anesthetized dogs. Value was reported for experiment 1; format: functional, Canis lupus familiaris; outline: as §3
[32] = species: Canis familiaris; experiment: In vitro electrophysiological evaluation in canine cardiac ventricular muscle reported as maximum % change for functional refractory period (FRP) at 0.1-10 uM concentration range; concentration at which it occurred is 10 uM.; parameters: species or system Canis lupus familiaris, Muscle tissue; outline: as §5
[33] = species: Canis familiaris; experiment: In vitro electrophysiological evaluation in canine cardiac Purkinje fibres reported as percent change Vmax at 10 uM at concentration range of 0.1-100 uM; Minimal (<10% decrease or increase in Vmax).; format: functional, organism-based; conditions: Canis lupus familiaris, Purkinje fiber; outline: as §1
[34] = tested on: Canis familiaris; experiment: Left ventricular refractory period was determined by intraduodenal administration of 10 mg/kg (low dose) of compound in anesthetized dogs. Value was reported for experiment 1; format: functional, Canis lupus familiaris, Cardiac ventricle; outline: as §4
[35] = tested on: Canis familiaris; experiment: Left ventricular refractory period was determined by intraduodenal administration of 30 mg/kg (high dose) of compound in anesthetized dogs. Value was reported for experiment 1; format: functional, Canis lupus familiaris, Cardiac ventricle; outline: as §4

## CCN(CC)CCNC(=O)c1ccc(N)cc1.Cl [PROCAINAMIDE HYDROCHLORIDE]
[1]
  APD95: -8% and 3%
[2]
  APD95: -7%
[3]
  APD95: -4%
[4]
  CT: <10%
[5]
  APD95: -1% and 0%
[6]
  Vmax: -14% and -10% (2×)
[7]
  Vmax: < 10%
[8]
  CT: <10%

## Cl.O=C1C2CCN(CC2)C1CCCc1ccc(Cl)cc1 (configuration not stated)
[9]
  Vmax: -41%
[10]
  CT: 13%
[11]
  LV FRP: 9%
[12]
  CT: <10%
[13]
  LV FRP: 5%
[14]
  HR: -17%
[15]
  HR: -14%
[16]
  FRP: 39% and 23%
[17]
  HR: -31%
[18]
  Mean blood pressure: 5%
[19]
  CT: <10%
[20]
  Mean blood pressure: 24%
[21]
  Vmax: < 10%
[22]
  Mean blood pressure: -4%
[23]
  CT: 0%
[1]
  APD95: -11% and -18%
[24]
  HR: -2%
[3]
  APD95: 6%
[25]
  Vmax: -12%
[26]
  Vmax: < 10%
[27]
  Vmax: < 10%
[28]
  APD95: 6%
[29]
  CT: 3%
[30]
  Mean blood pressure: 20%
[31]
  CT: 2%
[32]
  FRP: 39% and 23%
[33]
  Vmax: < 10%
[34]
  LV FRP: 15%
[35]
  LV FRP: 19%

— ChEMBL document CHEMBL1123566, “Synthesis and cardiac electrophysiological activity of 2- and 3-[(substituted phenyl)alkyl]quinuclidines. Structure-activity relationships” (1987)
